Experimental findings from ChEMBL document CHEMBL4251649, “Discovery and optimization of phthalazinone derivatives as a new class of potent dengue virus inhibitors” (Eur J Med Chem, 2018) are described below.

One data set relates to dengue virus type 2. The data set is described as follows: Antiviral activity against DENV2 D2Y98P infected in human HuH7 cells assessed as inhibition of viral RNA replication incubated for 48 hrs by qRT-PCR method. It counts as functional, organism-based. As to conditions: Huh-7, 48 h. The method in brief: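 Huh7 cells (4×10^4/well, 2% FBS DMEM, overnight) infected with DENV-2 D2Y98P at MOI 2 for 2 h, washed, then given compound in fresh medium; after 48 h the supernatant viral genomic RNA was extracted and quantified by one-step qRT-PCR; IC50 and IC90 were taken as 50% and 90% inhibition of RNA replication.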

The nature of data set [1]: Cytotoxicity against human HuH7 cells assessed as reduction in cell viability after 48 hrs by MTT assay. The data set is classed as cell-based, Huh-7. The method in brief:
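The Huh7 cells were seeded and treated with compound in the same way as the antiviral assay, and viability was read by MTT reduction. CC50 is the compound concentration that lowered the readout to half of the no-compound control.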

A short description of data set [2]: Selectivity index, CC50 for human HuH7 cells to IC50 for DENV2 D2Y98P. It counts as toxicity. As to conditions: read-out: Ratio CC50/IC50. The method in brief:
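SI is calculated as CC50 (MTT cytotoxicity in Huh7) divided by IC50 (qRT-PCR of DENV-2 D2Y98P supernatant RNA, Huh7, MOI 2, 48 h).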

The subject of data set [3] is Mus musculus. Kind of data set: Plasma clearance in CD-1 mouse at 2 mg/kg, iv. It counts as ADME, organism-based. As to conditions: in vivo. The method in brief:
(§1)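 Male CD-1 mice (18–22 g, n=3/group), fasted 12 h, were given 2 mg/kg IV. Femoral-vein blood (EDTA) was collected at 3 min, 0.25, 0.75, 2, 4, 8 and 24 h. Plasma was mixed with methanol:acetonitrile (1:1), stored at -20°C, and analysed by non-compartmental methods.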

The subject of data set [4] is Mus musculus. The data set is described as follows: Volume of distribution at steady state in CD-1 mouse at 2 mg/kg, iv. The data set is classed as ADME, organism-based. As to conditions: in vivo. The method in brief: as §1
Data set [5] is described as follows: Tmax in CD-1 mouse at 10 mg/kg, po. It counts as ADME, organism-based. As to conditions: in vivo. The method in brief:
(§2)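 Male CD-1 mice (18–22 g, n=3/group), fasted 12 h and fed 2 h after dosing, received 10 mg/kg orally. Femoral-vein blood (EDTA) was drawn at 0.25, 0.5, 1, 2, 4, 8 and 24 h. Plasma was mixed with methanol:acetonitrile (1:1) and stored at -20°C. Parameters came from non-compartmental analysis.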

In data set [6] the test system is Mus musculus. The data set is described as follows: Half life in CD-1 mouse at 2 mg/kg, iv. The data set is classed as ADME, organism-based. To be noted: in vivo. Summed up: as §1
A short description of data set [7]: Half life in CD-1 mouse at 10 mg/kg, po. The data set is classed as ADME, organism-based. To be noted: in vivo. Summed up:
as §2

Data set [8] is described as follows: Cmax in CD-1 mouse at 10 mg/kg, po. To be noted: in vivo. On the set-up: dose 10 mg/kg, route oral. The data set is classed as ADME, organism-based. Summed up:
as §2

The subject of data set [9] is Mus musculus. Kind of data set: AUClast in CD-1 mouse at 2 mg/kg, iv. It counts as ADME, organism-based. On the set-up: dose 2 mg/kg, time 0 - last, route intravenous. To be noted: in vivo. The method in brief:
as §1

The nature of data set [10]: AUClast in CD-1 mouse at 10 mg/kg, po. It counts as ADME, organism-based. On the set-up: dose 10 mg/kg, time 0 - last, route oral. To be noted: in vivo. Summed up:
as §2

Data set [11] can be described thus: Oral bioavailability in CD-1 mouse at 10 mg/kg. The data set is classed as ADME, organism-based. As to conditions: in vivo. Summed up:
as §2

For the molecule `COc1ccccc1-c1nn(Cc2ccc(NC(=O)OCCCCN(C)C)cc2)c(=O)c2ccccc12`, in the data set with dengue virus type 2, the 50% inhibitory concentration (IC50) worked out at 1.4 µM and the IC90 was 5.44 µM. In addition, in data set [1], the CC50 at 48 h amounted to 44.8 µM. Besides, the selectivity ratio in [2] came out at 32.
The corresponding values for `CN(C)CCCCOC(=O)Nc1cccc(Cn2nc(-c3ccc(F)cc3)c3ccccc3c2=O)c1` are 0.64 µM, 4.65 µM, 8.51 µM and 13.3.
On the same counts, the results for `CN(C)CCCCOC(=O)Nc1ccc(-n2nc(-c3ccc(F)cc3)c3ccccc3c2=O)cc1` are 1.34 µM, 12.6 µM, 21.8 µM and 16.2.
On the same counts, the results for `CN(C)CCCCOC(=O)Nc1ccc(Cn2nc(-c3ccccc3F)c3ccccc3c2=O)cc1` are 1.32 µM, 8.79 µM, 52.5 µM and 39.8.
Turning to `CN(C)CCCCOC(=O)Nc1ccc(Cn2nc(-c3ccncc3)c3ccccc3c2=O)cc1`, in the data set with dengue virus type 2, the IC50 worked out at 22.9 µM and the concentration for an effect of 90% (IC90) was determined as 40.9 µM. Moreover, in data set [1], the half-maximal cytotoxic concentration (CC50) at 48 h stood at 62.7 µM. Also, in data set [2], the selectivity ratio is 2.7.
The corresponding values for `CN(C)CCCCOC(=O)Nc1ccc(Cn2nc(-c3cnn(C)c3)c3ccccc3c2=O)cc1` are 6.53 µM, 43.3 µM, 55.9 µM and 8.5.
Regarding `CN(C)CCCCOC(=O)Nc1ccc(Cn2nc(-c3cccnc3)c3ccccc3c2=O)cc1`, in the data set on dengue virus type 2, the half-inhibitory concentration (IC50) stood at 6.32 µM and the IC90 came to 30.2 µM. Also, the CC50 at 48 h in data set [1] amounted to 68 µM. Further, the selectivity ratio in data set [2] worked out at 10.7.
The corresponding values for `CC(c1ccc(NC(=O)OCCCCN(C)C)cc1)n1nc(-c2ccc(F)cc2)c2ccccc2c1=O` (stereo not given) are 1.27 µM, 5.57 µM, 15.2 µM and 11.9.
Turning to `CN(C)CCCCOC(=O)Nc1ccc(Cn2nc(-c3cccc(C(F)(F)F)c3)c3ccccc3c2=O)cc1`, in the data set with dengue virus type 2, the IC50 was 0.13 µM and the concentration for an effect of 90% (IC90) turned out to be 1.15 µM. Besides, in data set [1], the 50% cytotoxic concentration (CC50) at 48 h worked out at 11.6 µM. Further, in data set [2], the selectivity ratio was found to be 89.2. In the data set on Mus musculus [3], this molecule gave a CL of 0.833 mL/min/kg. In the data set on Mus musculus [4], the distribution volume (Vdss) stood at 17.137 L/kg. Further, the time to peak (Tmax) in data set [5] is 8 h. In the data set on Mus musculus [6], this molecule yielded a t1/2 of 4.33 h. In addition, the half-life in data set [7] was 2.91 h. Further, the Cmax in data set [8] is 94.5 ng/mL. Further, the AUClast in the data set on Mus musculus [9] is 505 ng·h/mL. This molecule also registered an AUC(0-t) in data set [10] of 883 ng·h/mL. Also, the bioavailability in data set [11] was 34.9%.
With `CN(C)CCCCOC(=O)Nc1ccc(Cn2nc(-c3ccc(C#N)cc3)c3ccccc3c2=O)cc1`, in the data set on dengue virus type 2, the IC50 amounted to 0.7 µM and the IC90 was found to be 7.07 µM. Also, the CC50 at 48 h in data set [1] was determined as 37 µM. The selectivity ratio in [2] stood at 52.8.
`CN(C)CCCCOC(=O)Nc1ccc(Cn2nc(-c3ccc(C(F)(F)F)cc3)c3ccccc3c2=O)cc1`: in the data set on dengue virus type 2, the IC50 came out at 1.47 µM and the 90% effect concentration (IC90) is 6.61 µM. The CC50 at 48 h in data set [1] came out at 3.36 µM. In data set [2], the selectivity ratio came to 2.3.
Turning to `CN(C)CCCC(=O)Nc1ccc(Cn2nc(-c3ccc(F)cc3)c3ccccc3c2=O)cc1`, in the data set on dengue virus type 2, the IC50 stood at 1 µM and the IC90 turned out to be 8.42 µM. Moreover, the 50% cytotoxic concentration (CC50) at 48 h in data set [1] came out at 38.2 µM. Moreover, in data set [2], the selectivity ratio amounted to 38.2.
The corresponding values for `CN(C)CCCCOC(=O)Nc1ccc(Cn2nc(-c3cccc(C#N)c3)c3ccccc3c2=O)cc1` are 1.72 µM, 5.09 µM, 17.2 µM and 10.
On the same counts, the results for `CN(C)CCCCOC(=O)Nc1ccc(Cn2nc(-c3ccccc3)c3ccccc3c2=O)cc1` are 2.68 µM, 6.09 µM, 16 µM and 5.99.
Consider `CN(C)CCCCOC(=O)Nc1ccccc1Cn1nc(-c2ccc(F)cc2)c2ccccc2c1=O`, for which, in the data set with dengue virus type 2, the half-inhibitory concentration (IC50) stood at 2.83 µM and the concentration for an effect of 90% (IC90) is 13.2 µM. The CC50 at 48 h in [1] turned out to be 48.5 µM. Further, in data set [2], the selectivity ratio came out at 17.1.
On the same counts, the results for `CN(C)CCCCOC(=O)Nc1ccc(Cn2nc(-c3cccc(F)c3)c3ccccc3c2=O)cc1` are 1.51 µM, 8.24 µM, 37.4 µM and 24.7.
The corresponding values for `CN(C)CCCCOC(=O)Nc1ccc(Cn2nc(-c3cncnc3)c3ccccc3c2=O)cc1` are 0.6 µM, 62.4 µM, 65.3 µM and 109.
On the same counts, the results for `CN(C)CCCCOC(=O)Nc1ccc(Cn2nc(-c3ccc(F)cc3)c3ccccc3c2=O)cc1` are 0.62 µM, 4.27 µM, 19 µM and 30.7.
Take `COc1cccc(-c2nn(Cc3ccc(NC(=O)OCCCCN(C)C)cc3)c(=O)c3ccccc23)c1`: in the data set on dengue virus type 2, the IC50 was determined as 0.34 µM and the concentration for an effect of 90% (IC90) is 1.58 µM. Besides, the CC50 at 48 h in data set [1] stood at 17.6 µM. In addition, the selectivity ratio in [2] came out at 51.8.
On the same counts, the results for `Nc1ccc(Cn2nc(-c3ccc(F)cc3)c3ccccc3c2=O)cc1` are 20 µM, more than 80 µM, more than 80 µM and more than 4.
The corresponding values for `CN(C)CCCCOC(=O)Nc1ccc(Cn2nc(-c3ccccc3C(F)(F)F)c3ccccc3c2=O)cc1` are 1.99 µM, 3.37 µM, 35.7 µM and 18.
On the same counts, the results for `CN(C)CCCCOC(=O)Nc1ccc(Cn2nc(-c3ccccc3C#N)c3ccccc3c2=O)cc1` are 5.52 µM, 12.4 µM, 90.7 µM and 16.4.
For the molecule `COc1ccc(-c2nn(Cc3ccc(NC(=O)OCCCCN(C)C)cc3)c(=O)c3ccccc23)cc1`, in the data set with dengue virus type 2, the IC50 was 1.94 µM and the IC90 worked out at 5.88 µM. Besides, in data set [1], the 50% cytotoxic concentration (CC50) at 48 h is 20.3 µM. Moreover, in data set [2], the selectivity ratio was 10.5.
In the case of `CCCCOC(=O)Nc1ccc(Cn2nc(-c3ccc(F)cc3)c3ccccc3c2=O)cc1`, the CC50 at 48 h in data set [1] came to 19.5 µM. For the same molecule, the selectivity ratio in data set [2] came to 14.3.
As to `CN(C)CCCCNC(=O)Nc1ccc(Cn2nc(-c3ccc(F)cc3)c3ccccc3c2=O)cc1`, in data set [1], the CC50 at 48 h amounted to 46.6 µM. Further, in [2], the selectivity ratio came out at 10.7.
